Assay results: ChEMBL document CHEMBL4354820, “Optimizing Targeted Inhibitors of P-Glycoprotein Using Computational and Structure-Guided Approaches” (J Med Chem, 2019)

Target: T1, ATP-dependent translocase ABCB1 (Homo sapiens, UniProt P08183)
Assay: Inhibition of P-gp overexpressed in human DU145-TxR cells assessed as increase in cellular accumulation of calcein AM at 2 uM pretreated followed by calcein AM addition by fluorescence imaging analysis
Assay type: cell-based
Details: not given; call rule not given here
In short: (§1)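 Confluent DU145TXR monolayers in phenol red-free RPMI 1640 given 2 μM inhibitor (DMSO vehicle) and 1 μg mL−1 calcein AM, either added together or after a 6 h inhibitor-only preincubation at 37 °C. Calcein fluorescence (ex 485 / em 535 nm) read over 60 min at 20 min intervals. Six replicates, at least two independent experiments.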

T1 sequence (P08183 whole entry): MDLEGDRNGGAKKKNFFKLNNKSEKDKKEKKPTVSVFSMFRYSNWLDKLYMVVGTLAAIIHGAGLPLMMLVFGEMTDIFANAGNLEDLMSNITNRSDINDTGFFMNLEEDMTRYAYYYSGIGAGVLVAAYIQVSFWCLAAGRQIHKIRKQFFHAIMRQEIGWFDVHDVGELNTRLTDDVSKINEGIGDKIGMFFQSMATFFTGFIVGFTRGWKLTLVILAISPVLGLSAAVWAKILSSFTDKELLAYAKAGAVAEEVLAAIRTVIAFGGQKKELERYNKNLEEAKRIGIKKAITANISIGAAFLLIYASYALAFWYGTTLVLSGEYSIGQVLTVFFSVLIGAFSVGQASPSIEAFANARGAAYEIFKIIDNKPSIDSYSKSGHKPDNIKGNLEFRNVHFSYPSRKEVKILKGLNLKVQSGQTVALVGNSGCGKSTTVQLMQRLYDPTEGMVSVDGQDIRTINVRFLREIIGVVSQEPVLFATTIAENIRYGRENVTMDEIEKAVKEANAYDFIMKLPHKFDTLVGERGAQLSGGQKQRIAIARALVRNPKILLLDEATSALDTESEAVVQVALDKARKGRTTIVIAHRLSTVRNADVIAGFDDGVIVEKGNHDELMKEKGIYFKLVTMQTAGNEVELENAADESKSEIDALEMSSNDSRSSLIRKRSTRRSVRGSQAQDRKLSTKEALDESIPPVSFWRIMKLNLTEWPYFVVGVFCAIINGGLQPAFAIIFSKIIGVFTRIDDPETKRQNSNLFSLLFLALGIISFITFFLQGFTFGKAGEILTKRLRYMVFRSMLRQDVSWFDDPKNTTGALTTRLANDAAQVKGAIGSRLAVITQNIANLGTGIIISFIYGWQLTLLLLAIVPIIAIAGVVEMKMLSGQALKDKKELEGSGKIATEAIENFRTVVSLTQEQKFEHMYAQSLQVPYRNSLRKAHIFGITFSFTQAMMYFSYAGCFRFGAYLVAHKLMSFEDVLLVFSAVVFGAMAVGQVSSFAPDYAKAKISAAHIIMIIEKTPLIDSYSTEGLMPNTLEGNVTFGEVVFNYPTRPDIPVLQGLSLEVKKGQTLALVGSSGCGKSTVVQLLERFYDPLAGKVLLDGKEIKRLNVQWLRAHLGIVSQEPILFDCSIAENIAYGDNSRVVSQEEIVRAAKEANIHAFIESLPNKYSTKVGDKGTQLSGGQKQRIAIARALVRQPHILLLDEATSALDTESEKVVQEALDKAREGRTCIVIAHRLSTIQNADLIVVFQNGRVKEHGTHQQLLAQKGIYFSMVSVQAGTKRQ

Compound	inhibition (INH)
Cc1cc(C)c(-c2cc(NC(=O)CSc3cccc(NC(=O)c4cncc(Br)c4)c3)n(-c3ccccc3)n2)cc1C	Active
Cc1cc(C)c(-c2cc(NC(=O)CSCC(=O)NCc3ccc(F)cc3)n(-c3ccccc3)n2)cc1C	Active

Target: T1, ATP-dependent translocase ABCB1
Assay: Reversal of P-gp mediated multidrug resistance in human DU145-TxR cells overexpressing P-gp assessed as potentiation of paclitaxel-induced cytotoxicity by measuring fold reduction paclitaxel IC50 at 7 uM after 48 hrs by MTT assay relative to paclitaxel alone
Assay type: cell-based
Details: not given
In short: (§2)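 DU145TXR cells seeded at 3000 per well, 24 h later treated 48 h with paclitaxel alone or with 3, 5, 7 or 10 μM inhibitor in complete medium (DMSO vehicle). MTT 4 h, formazan dissolved in DMSO, A570 read, background subtracted, viability relative to DMSO. IC50 by four-parameter nonlinear fit; eight replicates, at least two experiments. Fold values compare paclitaxel alone or with parent inhibitor.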

Compound	fold change (FC)
Cc1cc(C)c(-c2cc(NC(=O)CSc3cccc(NC(=O)c4cncc(Br)c4)c3)n(-c3ccccc3)n2)cc1C	236
Cc1cc(C)c(-c2cc(NC(=O)CSCC(=O)NCc3ccc(F)cc3)n(-c3ccccc3)n2)cc1C	11

Target: T1, ATP-dependent translocase ABCB1
Assay: Reversal of P-gp mediated multidrug resistance in human DU145-TxR cells overexpressing P-gp assessed as potentiation of paclitaxel-induced cytotoxicity by measuring fold reduction paclitaxel IC50 at 5 uM after 48 hrs by MTT assay relative to paclitaxel alone
Assay type: cell-based
Details: not given
In short: as §2

Compound	fold change (FC)
Cc1cc(C)c(-c2cc(NC(=O)CSc3cccc(NC(=O)c4cncc(Br)c4)c3)n(-c3ccccc3)n2)cc1C	106
Cc1cc(C)c(-c2cc(NC(=O)CSCC(=O)NCc3ccc(F)cc3)n(-c3ccccc3)n2)cc1C	5.6

Target: T1, ATP-dependent translocase ABCB1
Assay: Reversal of P-gp mediated multidrug resistance in human DU145-TxR cells overexpressing P-gp assessed as potentiation of paclitaxel-induced cytotoxicity by measuring fold reduction paclitaxel IC50 at 3 uM after 48 hrs by MTT assay relative to paclitaxel alone
Assay type: cell-based
Details: not given
In short: as §2

Compound	fold change (FC)
Cc1cc(C)c(-c2cc(NC(=O)CSc3cccc(NC(=O)c4cncc(Br)c4)c3)n(-c3ccccc3)n2)cc1C	38
Cc1cc(C)c(-c2cc(NC(=O)CSCC(=O)NCc3ccc(F)cc3)n(-c3ccccc3)n2)cc1C	4.6

Target: T1, ATP-dependent translocase ABCB1
Assay: Reversal of P-gp mediated multidrug resistance in human DU145-TxR cells overexpressing P-gp assessed as potentiation of paclitaxel-induced cytotoxicity by measuring fold reduction paclitaxel IC50 at 3 uM after 48 hrs by MTT assay relative to parent compound
Assay type: cell-based
Details: not given
In short: as §2

Compound	fold change (FC)
Cc1cc(C)c(-c2cc(NC(=O)CSc3cccc(NC(=O)c4cncc(Br)c4)c3)n(-c3ccccc3)n2)cc1C	11
Cc1cc(C)c(-c2cc(NC(=O)CSCC(=O)NCc3ccc(F)cc3)n(-c3ccccc3)n2)cc1C	1.4

Target: T1, ATP-dependent translocase ABCB1
Assay: Reversal of P-gp mediated multidrug resistance in human DU145-TxR cells overexpressing P-gp assessed as potentiation of paclitaxel-induced cytotoxicity by measuring fold reduction paclitaxel IC50 at 10 uM after 48 hrs by MTT assay relative to paclitaxel alone
Assay type: cell-based
Details: not given
In short: as §2

Compound	fold change (FC)
Cc1cc(C)c(-c2cc(NC(=O)CSc3cccc(NC(=O)c4cncc(Br)c4)c3)n(-c3ccccc3)n2)cc1C	353
Cc1cc(C)c(-c2cc(NC(=O)CSCC(=O)NCc3ccc(F)cc3)n(-c3ccccc3)n2)cc1C	16

Target: T1, ATP-dependent translocase ABCB1
Assay: Reversal of P-gp mediated multidrug resistance in human DU145-TxR cells overexpressing P-gp assessed as potentiation of paclitaxel-induced cytotoxicity by measuring fold reduction paclitaxel IC50 at 5 uM after 48 hrs by MTT assay relative to parent compound
Assay type: cell-based
Details: not given
In short: as §2

Compound	fold change (FC)
Cc1cc(C)c(-c2cc(NC(=O)CSc3cccc(NC(=O)c4cncc(Br)c4)c3)n(-c3ccccc3)n2)cc1C	9.7
Cc1cc(C)c(-c2cc(NC(=O)CSCC(=O)NCc3ccc(F)cc3)n(-c3ccccc3)n2)cc1C	0.5

Target: T1, ATP-dependent translocase ABCB1
Assay: Reversal of P-gp mediated multidrug resistance in human DU145-TxR cells overexpressing P-gp assessed as potentiation of paclitaxel-induced cytotoxicity by measuring fold reduction paclitaxel IC50 at 7 uM after 48 hrs by MTT assay relative to parent compound
Assay type: cell-based
Details: not given
In short: as §2

Compound	fold change (FC)
Cc1cc(C)c(-c2cc(NC(=O)CSc3cccc(NC(=O)c4cncc(Br)c4)c3)n(-c3ccccc3)n2)cc1C	6.6
Cc1cc(C)c(-c2cc(NC(=O)CSCC(=O)NCc3ccc(F)cc3)n(-c3ccccc3)n2)cc1C	0.3

Target: T1, ATP-dependent translocase ABCB1
Assay: Reversal of P-gp mediated multidrug resistance in human DU145-TxR cells overexpressing P-gp assessed as potentiation of paclitaxel-induced cytotoxicity by measuring fold reduction paclitaxel IC50 at 10 uM after 48 hrs by MTT assay relative to parent compound
Assay type: cell-based
Details: not given
In short: as §2

Compound	fold change (FC)
Cc1cc(C)c(-c2cc(NC(=O)CSc3cccc(NC(=O)c4cncc(Br)c4)c3)n(-c3ccccc3)n2)cc1C	3.5
Cc1cc(C)c(-c2cc(NC(=O)CSCC(=O)NCc3ccc(F)cc3)n(-c3ccccc3)n2)cc1C	0.2

Target: T1, ATP-dependent translocase ABCB1
Assay: Inhibition of P-gp overexpressed in human DU145-TxR cells assessed as increase in cellular accumulation of calcein AM at 2 uM preincubated for 6 hrs followed by calcein AM addition by fluorescence imaging analysis
Assay type: cell-based
Details: not given
In short: as §1

Compound	inhibition (INH)
Cc1cc(C)c(-c2cc(NC(=O)CSc3cccc(NC(=O)c4cncc(Br)c4)c3)n(-c3ccccc3)n2)cc1C	Active
Cc1cc(C)c(-c2cc(NC(=O)CSCC(=O)NCc3ccc(F)cc3)n(-c3ccccc3)n2)cc1C	Active

Target: T2, P-glycoprotein (ABCB1, mouse MDR3) ATPase (Mus musculus, UniProt P21447)
T2 sequence (P21447 whole entry): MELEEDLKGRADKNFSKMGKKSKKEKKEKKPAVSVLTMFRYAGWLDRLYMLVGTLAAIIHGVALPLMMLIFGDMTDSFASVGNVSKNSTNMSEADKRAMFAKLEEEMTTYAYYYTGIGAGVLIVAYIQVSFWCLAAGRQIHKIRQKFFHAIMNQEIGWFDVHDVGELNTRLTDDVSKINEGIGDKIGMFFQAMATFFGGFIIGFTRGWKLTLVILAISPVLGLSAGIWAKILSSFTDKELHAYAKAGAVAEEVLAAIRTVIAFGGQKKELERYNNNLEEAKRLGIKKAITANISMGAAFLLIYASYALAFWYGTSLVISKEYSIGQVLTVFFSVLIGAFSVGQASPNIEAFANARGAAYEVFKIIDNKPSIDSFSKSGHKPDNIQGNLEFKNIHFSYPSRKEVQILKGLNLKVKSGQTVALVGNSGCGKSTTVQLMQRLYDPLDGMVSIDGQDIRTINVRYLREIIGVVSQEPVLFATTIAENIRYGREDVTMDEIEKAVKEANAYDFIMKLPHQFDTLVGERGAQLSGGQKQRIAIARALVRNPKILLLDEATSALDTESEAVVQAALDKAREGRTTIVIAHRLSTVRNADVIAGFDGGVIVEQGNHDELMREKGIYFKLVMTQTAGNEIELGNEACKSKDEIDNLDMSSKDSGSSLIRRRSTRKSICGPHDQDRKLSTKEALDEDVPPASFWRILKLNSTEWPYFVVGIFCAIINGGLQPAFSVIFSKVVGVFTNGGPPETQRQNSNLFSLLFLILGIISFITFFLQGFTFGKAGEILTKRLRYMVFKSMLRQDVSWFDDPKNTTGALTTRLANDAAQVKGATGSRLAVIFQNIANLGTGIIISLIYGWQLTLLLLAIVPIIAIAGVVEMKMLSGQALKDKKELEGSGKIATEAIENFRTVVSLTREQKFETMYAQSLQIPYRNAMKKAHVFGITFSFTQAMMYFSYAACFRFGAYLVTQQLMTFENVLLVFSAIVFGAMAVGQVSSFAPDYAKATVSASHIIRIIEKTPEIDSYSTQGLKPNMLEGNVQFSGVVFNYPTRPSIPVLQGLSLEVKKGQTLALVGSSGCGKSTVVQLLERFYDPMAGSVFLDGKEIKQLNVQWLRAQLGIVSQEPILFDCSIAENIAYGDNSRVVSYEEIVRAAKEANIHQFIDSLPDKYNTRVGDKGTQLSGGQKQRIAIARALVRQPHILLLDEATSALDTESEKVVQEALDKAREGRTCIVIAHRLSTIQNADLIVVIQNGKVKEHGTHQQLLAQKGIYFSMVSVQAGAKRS
Assay: Inhibition of verampil-stimulated ATPase hydrolysis in recombinant mouse MDR3 expressed in Pichia pastoris measured after 30 mins in presence of NADH by coupled enzyme assay (reference value: 100 +/- 8 %)
Parameters: scale not given: the % may be the effect or the level left
Details: recombinant mouse MDR3 (P-gp) expressed in Pichia pastoris

Compound	Activity at 0.5 h
Cc1cc(C)c(-c2cc(NC(=O)CSc3cccc(NC(=O)c4cncc(Br)c4)c3)n(-c3ccccc3)n2)cc1C	62%

Target: T2, P-glycoprotein (ABCB1, mouse MDR3) ATPase
Assay: Effect on verampil-mediated ATPase hydrolysis of recombinant mouse MDR3 expressed in Pichia pastoris measured after 30 mins in presence of NADH by coupled enzyme assay (reference value: 100 +/- 8 %)
Parameters: scale not given: the % may be the effect or the level left
Details: recombinant mouse MDR3 (P-gp) expressed in Pichia pastoris, read-out: Activity

Compound	Activity at 0.5 h
Cc1cc(C)c(-c2cc(NC(=O)CSCC(=O)NCc3ccc(F)cc3)n(-c3ccccc3)n2)cc1C	98%

Target: T2, P-glycoprotein (ABCB1, mouse MDR3) ATPase
Assay: Stimulation of basal ATPase hydrolysis in recombinant mouse MDR3 expressed in Pichia pastoris measured after 30 mins in presence of NADH by coupled enzyme assay (reference value: 100 +/- 7 %)
Parameters: scale not given: the % may be the effect or the level left
Details: recombinant mouse MDR3 (P-gp) expressed in Pichia pastoris, read-out: Activity

Compound	Activity at 0.5 h
Cc1cc(C)c(-c2cc(NC(=O)CSc3cccc(NC(=O)c4cncc(Br)c4)c3)n(-c3ccccc3)n2)cc1C	150%

Target: T2, P-glycoprotein (ABCB1, mouse MDR3) ATPase
Assay: Effect on basal ATPase hydrolysis of recombinant mouse MDR3 expressed in Pichia pastoris measured after 30 mins in presence of NADH by coupled enzyme assay (reference value: 100 +/- 7 %)
Parameters: scale not given: the % may be the effect or the level left
Details: recombinant mouse MDR3 (P-gp) expressed in Pichia pastoris, read-out: Activity

Compound	Activity at 0.5 h
Cc1cc(C)c(-c2cc(NC(=O)CSCC(=O)NCc3ccc(F)cc3)n(-c3ccccc3)n2)cc1C	143%

Target: T1, ATP-dependent translocase ABCB1
Assay: Inhibition of P-gp overexpressed in human DU145-TxR cells assessed as increase in intracellular compound accumulation after 2.5 hrs in presence of tariquidar by LC-MS/MS analysis
Assay type: cell-based
Details: not given
In short: (§3)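 P-gp-overexpressing DU145TXR cells exposed to test compounds with or without tariquidar. Intracellular compound measured by LC–MS/MS, with daunorubicin as a transported-substrate control. Ratio is accumulation with tariquidar divided by accumulation without.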

Compound	inhibition (INH)
Cc1cc(C)c(-c2cc(NC(=O)CSCC(=O)NCc3ccc(F)cc3)n(-c3ccccc3)n2)cc1C	Active

Target: T1, ATP-dependent translocase ABCB1
Assay: Ratio of inhibition of P-gp overexpressed in human DU145-TxR cells assessed as increase in intracellular compound accumulation after 2.5 hrs in presence of tariquidar by LC-MS/MS analysis to Inhibition of P-gp overexpressed in human DU145-TxR cells assessed as decrease in intracellular compound accumulation after 2.5 hrs in absence of tariquidar by LC-MS/MS analysis
Assay type: cell-based
Details: not given
In short: as §3

Compound	Ratio
Cc1cc(C)c(-c2cc(NC(=O)CSc3cccc(NC(=O)c4cncc(Br)c4)c3)n(-c3ccccc3)n2)cc1C	1.1
Cc1cc(C)c(-c2cc(NC(=O)CSCC(=O)NCc3ccc(F)cc3)n(-c3ccccc3)n2)cc1C	1.3

Target: T3, P-glycoprotein (ABCB1, MDR1) ATPase (Homo sapiens, UniProt P08183)
T3 sequence (P08183 whole entry): as the sequence (P08183 whole entry) above
Assay: Inhibition of verampil-stimulated ATPase hydrolysis in recombinant human MDR1 expressed in Pichia pastoris measured after 30 mins in presence of NADH by coupled enzyme assay (reference value: 100 +/- 6 %)
Parameters: scale not given: the % may be the effect or the level left
Details: recombinant human MDR1 (P-gp) expressed in Pichia pastoris

Compound	Activity at 0.5 h
Cc1cc(C)c(-c2cc(NC(=O)CSc3cccc(NC(=O)c4cncc(Br)c4)c3)n(-c3ccccc3)n2)cc1C	27%
Cc1cc(C)c(-c2cc(NC(=O)CSCC(=O)NCc3ccc(F)cc3)n(-c3ccccc3)n2)cc1C	59%

Target: T3, P-glycoprotein (ABCB1, MDR1) ATPase
Assay: Effect on basal ATPase hydrolysis of recombinant human MDR1 expressed in Pichia pastoris measured after 30 mins in presence of NADH by coupled enzyme assay (reference value: 100 +/- 5 %)
Parameters: scale not given: the % may be the effect or the level left
Details: recombinant human MDR1 (P-gp) expressed in Pichia pastoris, read-out: Activity

Compound	Activity at 0.5 h
Cc1cc(C)c(-c2cc(NC(=O)CSCC(=O)NCc3ccc(F)cc3)n(-c3ccccc3)n2)cc1C	95%

Target: T3, P-glycoprotein (ABCB1, MDR1) ATPase
Assay: Basal ATPase hydrolysis in recombinant human MDR1 expressed in Pichia pastoris measured after 30 mins in presence of NADH by coupled enzyme assay (reference value: 100 +/- 5 %)
Parameters: scale not given: the % may be the effect or the level left
Details: recombinant human MDR1 (P-gp) expressed in Pichia pastoris

Compound	Activity at 0.5 h
Cc1cc(C)c(-c2cc(NC(=O)CSc3cccc(NC(=O)c4cncc(Br)c4)c3)n(-c3ccccc3)n2)cc1C	72%

Target: P-glycoprotein 1 Abcb1a (Mus musculus)
Assay: Inhibition of spin-labelled adenine nucleotide interaction with mouse MDR3 P-gp expressed in Escherichia coli BL21 (DE3) assessed as apparent dissociation constant by ESR analysis (reference value: 36.5 +/- 3.6 uM)
Details: not given

Compound	Kd
Cc1cc(C)c(-c2cc(NC(=O)CSc3cccc(NC(=O)c4cncc(Br)c4)c3)n(-c3ccccc3)n2)cc1C	22.8 µM
Cc1cc(C)c(-c2cc(NC(=O)CSCC(=O)NCc3ccc(F)cc3)n(-c3ccccc3)n2)cc1C	25.7 µM

Tested on: P-glycoprotein 1 Abcb1a (Mus musculus)
Assay: Inhibition of 2',3'-(2,2,5,5,-tetramethyl-3-pyrroline-l-oxyl-3-carboxylic acid ester)ATP interaction with mouse MDR3 P-gp expressed in Escherichia coli BL21 (DE3) assessed as reduction in ATP binding from 2 to 1 of nucleotide to mol of protein by ESR analysis (reference value: 1.8 +/- 0.1)
Details: not given

Compound	Activity
Cc1cc(C)c(-c2cc(NC(=O)CSc3cccc(NC(=O)c4cncc(Br)c4)c3)n(-c3ccccc3)n2)cc1C	1.7
Cc1cc(C)c(-c2cc(NC(=O)CSCC(=O)NCc3ccc(F)cc3)n(-c3ccccc3)n2)cc1C	1.9
